Measured values: ChEMBL document CHEMBL5576048, “A Second-Generation Oral SARS-CoV-2 Main Protease Inhibitor Clinical Candidate for the Treatment of COVID-19” (J Med Chem, 2024)

Experiments:
[1] = system: SARS-CoV-2; test: Antiviral activity against SARS CoV-2 USA_WA1/2020 infected in ACE2 enriched African green monkey Vero E6 cells assessed as reduction in virus-induced cytopathic effect measured after 3 days by celltiter-glo assay; type: functional, organism-based; conditions: Severe acute respiratory syndrome coronavirus 2, USA_WA1/2020, Vero C1008, 72 h
[2] = Passive permeability across apical to basolateral side in dog RRCK cells incubated for 30 mins; type: ADME, cell-based, Canis lupus familiaris; conditions: mdckii-le, 0.5 h
[3] = Lipophilicity, log D of compound at pH 7.4 by shake-flask method; type: physicochemical; conditions: buffer
[4] = AUC (0 to 24 hrs) in Wistar Hannover rat at 100 mg/kg, po administered as crystalline anhydrous form in 2% (v/v) Tween 80/98% 0.5% (w/v) methyl cellulose in water formulation by LC-MS/MS analysis; type: ADME, organism-based; conditions: in vivo
Method in brief: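 Single high oral dose of 100 mg/kg in male Wistar–Han rats in the fed state, given as crystalline suspension in 2% (v/v) Tween 80 in 0.5% (w/v) methylcellulose in water. Parameters were derived from plasma concentration–time data and reported as mean ± S.D. (n = 3) or mean and individual values (n = 2).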

[5] = AUC (0 to 24 hrs) in Wistar Hannover rat at 10 mg/kg, po administered as crystalline MTBE in 10% (v/v) ethanol/10% (v/v) capmul MCM/35% (v/v) PEG400/45% (v/v) Tween 80 formulation by LC-MS/MS analysis; type: ADME, organism-based; conditions: in vivo
[6] = AUC (0 to 24 hrs) in Wistar Hannover rat at 100 mg/kg, po administered as crystalline MTBE in 10% (v/v) ethanol/10% (v/v) capmul MCM/35% (v/v) PEG400/45% (v/v) Tween 80 formulation by LC-MS/MS analysis; type: ADME, organism-based; conditions: in vivo
[7] = AUC (0 to 24 hrs) in Wistar Hannover rat at 1000 mg/kg, po administered as crystalline MTBE in 10% (v/v) ethanol/10% (v/v) capmul MCM/35% (v/v) PEG400/45% (v/v) Tween 80 formulation by LC-MS/MS analysis; type: ADME, organism-based; conditions: in vivo
[8] = in vivo; conditions: Wistar Hannover, rat, po, 1000 mg/kg
[9] = in vivo; conditions: Wistar Hannover, rat, po, 100 mg/kg
[10] = in vivo; conditions: Wistar Hannover, rat, po, 10 mg/kg
[11] = in vivo; conditions: Wistar Hannover, rat, po, 100 mg/kg; remark: listed apart in the source
[12] = in vivo; conditions: Wistar Hannover, rat, po, 1000 mg/kg; remark: listed apart in the source
[13] = Metabolic stability in human liver microsome assessed as apparent intrinsic clearance in presence of NADPH incubated for 40 mins by LS-MS/MS analysis; type: ADME; conditions: microsomes
[14] = target: Replicase polyprotein 1ab (Severe acute respiratory syndrome coronavirus 2, UniProt P0DTD1); test: Inhibition of SARS-Cov-2 MPro assessed as inhibition constant by FRET assay
[15] = Clearance in Wistar Hannover rat at 1 mg/kg, iv by LC-MS/MS analysis; type: ADME, organism-based; conditions: in vivo
[16] = Volume of distribution at steady state in Wistar Hannover rat at 1 mg/kg, iv by LC-MS/MS analysis; type: ADME, organism-based; conditions: in vivo, read-out: Vdss
[17] = Half life in Wistar Hannover rat at 1 mg/kg, iv by LC-MS/MS analysis; type: ADME, organism-based; conditions: in vivo
[18] = Renal clerance in Wistar Hannover rat at 1 mg/kg, iv by LC-MS/MS analysis; type: ADME, organism-based; conditions: in vivo
[19] = Cmax in Wistar Hannover rat at 10 mg/kg, po by LC-MS/MS analysis; type: ADME, organism-based; conditions: in vivo
Method in brief: (§1)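 Male Wistar–Han rats in the fed state were dosed orally at 10 mg/kg, as amorphous solid in solution or crystalline solid in suspension, in 2% (v/v) Tween 80 in 0.5% (w/v) methyl cellulose in water. Parameters were calculated from plasma concentration–time data; mean and individual values given (n = 2). Oral F is set against a 1 mg/kg i.v. dose.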

[20] = Cmax in Wistar Hannover rat at 10 mg/kg, po administered as ASD form in 2% Tween 80 (v/v) in 0.5% (w/v) methyl cellulose in water formulation by LC-MS/MS analysis; type: ADME, organism-based; conditions: in vivo
Method in brief: (§2)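 Parameters come from plasma concentration–time data as mean and individual values (n = 2); exposure for this form was reported as AUC0–∞. Oral F is referenced to a 1 mg/kg i.v. dose.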

[21] = Tmax in Wistar Hannover rat at 10 mg/kg, po by LC-MS/MS analysis; type: ADME, organism-based; conditions: in vivo; method in brief: as §1
[22] = Tmax in Wistar Hannover rat at 10 mg/kg, po administered as ASD form in 2% Tween 80 (v/v) in 0.5% (w/v) methyl cellulose in water formulation by LC-MS/MS analysis; type: ADME, organism-based; conditions: in vivo; method in brief: as §2
[23] = AUC (0 to 24 hrs) in Wistar Hannover rat at 1 mg/kg, iv by LC-MS/MS analysis; type: ADME, organism-based; conditions: in vivo
[24] = AUC (0 to 24 hrs) in Wistar Hannover rat at 10 mg/kg, po by LC-MS/MS analysis; type: ADME, organism-based; conditions: in vivo; method in brief: as §1
[25] = AUC (0 to 24 hrs) in Wistar Hannover rat at 10 mg/kg, po administered as ASD form in 2% Tween 80 (v/v) in 0.5% (w/v) methyl cellulose in water formulation by LC-MS/MS analysis; type: ADME, organism-based; conditions: in vivo
[26] = Oral bioavailability in Wistar Hannover rat at 10 mg/kg by LC-MS/MS analysis; type: ADME, organism-based; conditions: in vivo; method in brief: as §1
[27] = Oral bioavailability in Wistar Hannover rat at 10 mg/kg administered as ASD form in 2% Tween 80 (v/v) in 0.5% (w/v) methyl cellulose in water formulation by LC-MS/MS analysis; type: ADME, organism-based; conditions: in vivo; method in brief: as §2
[28] = system: SARS-CoV-2; test: Antiviral activity against SARS CoV-2 infected in African green monkey Vero E6 cells; type: functional, organism-based; conditions: Severe acute respiratory syndrome coronavirus 2, Vero C1008
[29] = Cmax in Wistar Hannover rat at 10 mg/kg, po administered as crystalline form in 2% Tween 80 (v/v) in 0.5% (w/v) methyl cellulose in water formulation by LC-MS/MS analysis; type: ADME, organism-based; conditions: in vivo; method in brief: as §1
[30] = Tmax in Wistar Hannover rat at 10 mg/kg, po administered as crystalline form in 2% Tween 80 (v/v) in 0.5% (w/v) methyl cellulose in water formulation by LC-MS/MS analysis; type: ADME, organism-based; conditions: in vivo; method in brief: as §1
[31] = AUC (0 to 24 hrs) in Wistar Hannover rat at 10 mg/kg, po administered as crystalline form in 2% Tween 80 (v/v) in 0.5% (w/v) methyl cellulose in water formulation by LC-MS/MS analysis; type: ADME, organism-based; conditions: in vivo; method in brief: as §1
[32] = Oral bioavailability in Wistar Hannover rat at 10 mg/kg administered as crystalline form in 2% Tween 80 (v/v) in 0.5% (w/v) methyl cellulose in water formulation by LC-MS/MS analysis; type: ADME, organism-based; conditions: in vivo; method in brief: as §1

| Compound | EC50 [1] | permeability [2] | logD [3] | CLH(app) [13] | Ki [14] | further results |
| --- | --- | --- | --- | --- | --- | --- |
| CC(C)(C)[C@H](NC(=O)C(F)(F)F)C(=O)N1C[C@H]2[C@@H]([C@H]1C(=O)N[C@H](C#N)C[C@@H]1CCNC1=O)C2(C)C | 81.4 nM | 1.03 10^-6 cm/s | 1.9 | – | – | AUC(0-t) [4]: 18000 ng·h/mL; AUC(0-t) [5]: 3190 ng·h/mL; AUC(0-t) [6]: 68300 ng·h/mL; AUC(0-t) [7]: 746000 ng·h/mL; Cmax [8]: 88300 ng/mL; Tmax [9]: 84 min; Tmax [10]: 90 min; Tmax [11]: 45 min; Tmax [12]: 60 min |
| CNC(=O)N[C@H](C(=O)N1C[C@H]2[C@@H]([C@H]1C(=O)N[C@H](C#N)C[C@@H]1CCNC1=O)C2(C)C)C(C)(C)C | – | 0.62 10^-6 cm/s | 0.77 | < 7.12 µL/min/mg | – | – |
| COC(=O)N[C@H](C(=O)N1C[C@H]2[C@@H]([C@H]1C(=O)N[C@H](C#N)C[C@@H]1CCNC1=O)C2(C)C)C(C)(C)C | – | 0.61 10^-6 cm/s | 1.2 | 8.1 µL/min/mg | – | – |
| CC(C)(C)[C@H](NC(=O)C(F)(F)F)C(=O)N1C[C@H](C(F)(F)F)C[C@H]1C(=O)N[C@H](C#N)C[C@@H]1CCNC1=O | 65.5 nM | 0.71 10^-6 cm/s | 1.4 | 13 µL/min/mg | 4.46 nM | – |
| COC(=O)N[C@H](C(=O)N1C[C@H](C(F)(F)F)C[C@H]1C(=O)N[C@H](C#N)C[C@@H]1CCCNC1=O)C(C)C | 78.9 nM | 0.63 10^-6 cm/s | 0.7 | < 7.12 µL/min/mg | 1.13 nM | clearance [15]: 35.6 mL/min/kg; Vd [16]: 0.55 L/kg; half-life [17]: 114 min; CL renal [18]: 7.6 mL/min/kg; Cmax [19]: 310 ng/mL; Cmax [20]: 177 ng/mL; Tmax [21]: 22.8 min; Tmax [22]: 22.8 min; AUC(0-t) [23]: 467 ng·h/mL; AUC(0-t) [24]: 359 ng·h/mL; AUC(0-t) [25]: 380 ng·h/mL; bioavailability [26]: 7.7%; bioavailability [27]: 8.1% |
| COC(=O)N[C@H](C(=O)N1C[C@H](OC(F)F)C[C@H]1C(=O)N[C@H](C#N)C[C@@H]1CCNC1=O)C(C)(C)C | 450 nM | 0.76 10^-6 cm/s | 0.6 | < 7.12 µL/min/mg | 3.88 nM | – |
| COC(=O)N[C@H](C(=O)N1C[C@H](C(F)(F)F)C[C@H]1C(=O)N[C@H](C#N)C[C@@H]1CC(O)NC1=O)C(C)(C)C (stereo not given in full) | – | – | – | – | 13 nM | EC50 [28]: 1650 nM |
| COC(=O)N[C@H](C(=O)N1C[C@H](OC(F)(F)F)C[C@H]1C(=O)N[C@H](C#N)C[C@@H]1CCNC1=O)C(C)(C)C | 141 nM | 2.05 10^-6 cm/s | 1 | < 7.12 µL/min/mg | 0.63 nM | clearance [15]: 25.4 mL/min/kg; Vd [16]: 0.87 L/kg; half-life [17]: 360 min; CL renal [18]: 8.1 mL/min/kg; Cmax [19]: 358 ng/mL; Tmax [21]: 15 min; AUC(0-t) [23]: 650 ng·h/mL; AUC(0-t) [24]: 559 ng·h/mL; bioavailability [26]: 8.6% |
| COC(=O)N[C@H](C(=O)N1C[C@H](C(F)(F)F)C[C@H]1C(=O)N[C@H](C#N)C[C@@H]1CCCNC1=O)C(C)(C)C | 46.2 nM | 0.4 10^-6 cm/s | 1.2 | 9.5 µL/min/mg | 0.17 nM | – |
| CC(C)(C)[C@H](NC(=O)C(F)(F)F)C(=O)N1C[C@H](OC(F)(F)F)C[C@H]1C(=O)N[C@H](C#N)C[C@@H]1CCNC1=O | 80.9 nM | 1.12 10^-6 cm/s | 1.7 | < 9.42 µL/min/mg | 0.71 nM | – |
| COC(=O)N[C@H](C(=O)N1C[C@H](C(F)(F)F)C[C@H]1C(=O)N[C@H](C#N)C[C@@H]1CCNC1=O)C(C)C | 488 nM | 0.5 10^-6 cm/s | 0.9 | < 7.12 µL/min/mg | 13.3 nM | – |
| CC(C)(C)[C@H](NC(=O)C(F)(F)F)C(=O)N1C[C@H](OC(F)F)C[C@H]1C(=O)N[C@H](C#N)C[C@@H]1CCNC1=O | 193 nM | 1.25 10^-6 cm/s | 1.2 | < 7.12 µL/min/mg | 2.83 nM | clearance [15]: 33.1 mL/min/kg; Vd [16]: 1.05 L/kg; half-life [17]: 306 min; CL renal [18]: 4.5 mL/min/kg; Cmax [29]: 272 ng/mL; Cmax [20]: 92.8 ng/mL; Tmax [30]: 30 min; Tmax [22]: 45 min; AUC(0-t) [23]: 502 ng·h/mL; AUC(0-t) [31]: 599 ng·h/mL; AUC(0-t) [25]: 212 ng·h/mL; bioavailability [32]: 11.9%; bioavailability [27]: 4.2% |
